Source: ChEMBL document CHEMBL4014319, “Tolvaptan-Type Vasopressin Receptor Ligands: Important Role of Axial Chirality in the Active Form” (J Med Chem, 2017)

Assays:
Vasopressin V1a receptor = Vasopressin V1a receptor (Homo sapiens, UniProt P37288); experiment: Displacement of [125I] phenylacetyl-D-Tyr(Me)-Phe-Gln-Asn-Arg-Pro-Arg-Tyr-NH2 from human recombinant vasopressin V1a receptor expressed in HEK293 after 2 hrs by liquid scintillation counting method; assay type: cell-based
Procedure, shortened: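 Recombinant human V1a receptor expressed in HEK-293 cells, tested in 50 mM Tris-HCl pH 7.4 buffer with 5 mM MgCl2 and 0.1% BSA. Incubation 2 h at 25 °C in 1% DMSO. Compounds were ≥99% pure by HPLC and were kept at low temperature after isolation to prevent isomerization. Ki is the mean of duplicate measurements.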

Vasopressin V2 receptor = Vasopressin V2 receptor (Homo sapiens, UniProt P30518); experiment: Displacement of [3H] (Arg8)-vasopressin from human vasopressin V2 receptor expressed in CHOK1 cell membranes after 2 hrs by liquid scintillation counting method
Sequence of Vasopressin V2 receptor (P30518 whole entry): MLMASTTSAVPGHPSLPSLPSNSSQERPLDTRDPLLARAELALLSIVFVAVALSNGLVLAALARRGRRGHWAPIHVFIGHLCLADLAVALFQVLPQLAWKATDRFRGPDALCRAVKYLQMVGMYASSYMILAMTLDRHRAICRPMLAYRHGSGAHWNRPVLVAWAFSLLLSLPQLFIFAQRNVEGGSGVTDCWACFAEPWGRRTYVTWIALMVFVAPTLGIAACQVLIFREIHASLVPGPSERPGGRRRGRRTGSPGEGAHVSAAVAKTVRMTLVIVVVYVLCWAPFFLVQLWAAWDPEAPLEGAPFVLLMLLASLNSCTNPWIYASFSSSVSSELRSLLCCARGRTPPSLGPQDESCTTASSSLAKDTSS
Procedure, shortened: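 Membranes (9 μg aliquot) prepared from CHO-K1 cells stably transfected with human V2 receptor, in 50 mM Tris-HCl pH 7.4, 10 mM MgCl2, 0.1% BSA. Incubated with 4 nM [3H](Arg8)-vasopressin for 2 h at 25 °C in 1% DMSO. Compounds were ≥99% pure by HPLC. Ki is the mean of duplicate measurements.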

Sequence of Vasopressin V1a receptor (P37288 whole entry): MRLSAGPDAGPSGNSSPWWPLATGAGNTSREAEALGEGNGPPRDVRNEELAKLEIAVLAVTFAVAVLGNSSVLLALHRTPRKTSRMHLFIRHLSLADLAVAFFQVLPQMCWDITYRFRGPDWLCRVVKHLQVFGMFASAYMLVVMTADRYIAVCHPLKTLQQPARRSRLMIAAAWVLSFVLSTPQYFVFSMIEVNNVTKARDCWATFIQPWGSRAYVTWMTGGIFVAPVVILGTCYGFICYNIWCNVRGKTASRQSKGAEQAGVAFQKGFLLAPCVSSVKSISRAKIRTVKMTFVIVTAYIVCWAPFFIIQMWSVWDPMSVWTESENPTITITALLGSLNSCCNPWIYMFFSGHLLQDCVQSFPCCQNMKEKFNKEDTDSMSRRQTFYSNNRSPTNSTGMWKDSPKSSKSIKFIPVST

Ki (Vasopressin V1a receptor) | Ki (Vasopressin V2 receptor) | SMILES
2.84 nM | 140 nM | Cc1ccccc1C(=O)Nc1ccc(C(=O)N2CCC[C@@H](O)c3cccc(C)c32)cc1
1.03 nM | 8.3 nM | Cc1ccccc1C(=O)Nc1ccc(C(=O)N2CCC[C@@H](O)c3ccccc32)cc1
4.68 nM | 54 nM | Cc1ccccc1C(=O)Nc1ccc(C(=O)N2CCC[C@H](O)c3cccc(C)c32)cc1
2.06 nM | 46 nM | Cc1ccccc1C(=O)Nc1ccc(C(=O)N2CCC[C@H](O)c3c(C)cccc32)cc1
6.26 nM | 170 nM | Cc1ccccc1C(=O)Nc1ccc(C(=O)N2CCCC(O)c3cccc(C)c32)cc1 (stereo not drawn)
1.85 nM | 4.87 nM | Cc1ccccc1C(=O)Nc1ccc(C(=O)N2CCC[C@H](O)c3ccccc32)cc1
78 nM | 1790 nM | Cc1ccccc1C(=O)Nc1ccc(C(=O)N2CCC[C@@H](O)c3c(C)cccc32)cc1 (atropisomer aR)
1.58 nM | 7.56 nM | Cc1ccccc1C(=O)Nc1ccc(C(=O)N2CCCC(O)c3ccccc32)cc1 (racemic)
6.75 nM | 160 nM | Cc1ccccc1C(=O)Nc1ccc(C(=O)N2CCCC(O)c3c(C)cccc32)cc1 (racemic)
